Tests used:
[1] = Toxicity in RBC (unknown origin) assessed as hemolysis after 48 hrs at 20 to 80 ug/ml by spectrophotometry; assay type: cell-based, Erythrocyte; conditions: red blood cells (RBC); read-out: Activity
In short: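 Red blood cells at 5% hematocrit in RPMI 1640 exposed to 20, 40 and 80 µg/mL for 48 h at 37 °C; free hemoglobin read spectrophotometrically at 542 nm.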

Plasmodium falciparum = assay: Antimalarial activity against Plasmodium falciparum NF54 infected in human serum at 20 ug/ml after 48 hrs by fluorometric method; assay type: functional
In short: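 Asynchronous P. falciparum NF54 at 1.5–2% parasitemia, 5% hematocrit in RPMI with 10% human serum, exposed 48 h at 37 °C under 90% N2/5% CO2/5% O2 at the stated concentration; parasite DNA stained with ethidium bromide after proteinase K lysis; viability % = (Flu treated − medium)/(Flu untreated − medium) ×100; triplicate.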

T47D = assay: Cytotoxicity against human T47D cells after 48 hrs by SRB assay; assay type: functional
In short: (§1)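 NCI 60-cell screen. Cells grew 24 h (37 °C, 5% CO2) before compound was added. Compounds were in DMSO and diluted in medium with gentamicin, then tested at five levels (100, 10, 1.0, 0.1, 0.01 µM) with 48 h continuous exposure. Adherent cells were fixed with TCA (10% final) and stained with 0.4% SRB, absorbance read at 515 nm. A time-zero plate was included. LC50 is the concentration giving 50% loss of protein relative to time zero.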

TK-10 = assay: Cytotoxicity against human TK10 cells after 48 hrs by SRB assay; assay type: functional; conditions: TK-10, 48 h; in short: as §1
CAKI-1 = assay: Cytotoxicity against human Caki1 cells after 48 hrs by SRB assay; assay type: functional; conditions: CAKI-1, 48 h
In short: (§2)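 NCI 60-cell-line screen. Cells preincubated 24 h at 37 °C, 5% CO2; time-zero plates TCA-fixed. Compounds dissolved in DMSO and tested at five concentrations (100, 10, 1.0, 0.1, 0.01 µM) for 48 h continuous exposure. Adherent cells fixed with cold TCA (10% final), then SRB stained; absorbance at 515 nm. GI50, TGI and LC50 calculated from growth relative to time-zero and untreated controls.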

RXF 393 = assay: Cytotoxicity against human RXF393 cells after 48 hrs by SRB assay; assay type: functional; conditions: RXF 393, 48 h; in short: as §2
ACHN = assay: Cytotoxicity against human ACHN cells after 48 hrs by SRB assay; assay type: functional; conditions: for CC50: read-out: LC50 (the source's name); in short: as §2
A498 = assay: Cytotoxicity against human A498 cells after 48 hrs by SRB assay; assay type: functional; conditions: A498, 48 h; for CC50: read-out: LC50 (the source's name); in short: as §2
SK-OV-3 = assay: Cytotoxicity against human SKOV3 cells after 48 hrs by SRB assay; assay type: functional; conditions: SK-OV-3, 48 h; in short: as §2
OVCAR-8 = assay: Cytotoxicity against human OVCAR8 cells after 48 hrs by SRB assay; assay type: functional; conditions: OVCAR-8, 48 h; in short: as §2
OVCAR-5 = assay: Cytotoxicity against human OVCAR5 cells after 48 hrs by SRB assay; assay type: functional; conditions: OVCAR-5, 48 h; in short: as §2
SK-MEL-28 = assay: Cytotoxicity against human SK-MEL-28 cells after 48 hrs by SRB assay; assay type: functional; conditions: SK-MEL-28, 48 h; for CC50: read-out: LC50 (the source's name); in short: as §2
Malme-3M = assay: Cytotoxicity against human MALME-3M cells after 48 hrs by SRB assay; assay type: functional; in short: as §2
U-251 = assay: Cytotoxicity against human U251 cells after 48 hrs by SRB assay; assay type: functional; conditions: U-251, 48 h; for CC50: read-out: LC50 (the source's name); in short: as §1
SF-539 = assay: Cytotoxicity against human SF539 cells after 48 hrs by SRB assay; assay type: functional; conditions: SF-539, 48 h; for CC50: read-out: LC50 (the source's name); in short: as §2
SF-295 = assay: Cytotoxicity against human SF295 cells after 48 hrs by SRB assay; assay type: functional; conditions: SF-295, 48 h; in short: as §2
SW-620 = assay: Cytotoxicity against human SW620 cells after 48 hrs by SRB assay; assay type: functional; conditions: SW-620, 48 h; in short: as §1
HT-29 = assay: Cytotoxicity against human HT-29 cells after 48 hrs by SRB assay; assay type: functional; conditions: HT-29, 48 h; in short: as §2
HCT-116 = assay: Cytotoxicity against human HCT116 cells after 48 hrs by SRB assay; assay type: functional; conditions: HCT-116, 48 h; in short: as §2
COLO 205 = assay: Cytotoxicity against human COLO205 cells after 48 hrs by SRB assay; assay type: functional; conditions: COLO 205, 48 h; in short: as §2
SR = assay: Cytotoxicity against human SR cells after 48 hrs by SRB assay; assay type: functional; in short: as §1
RPMI-8226 = assay: Cytotoxicity against human RPMI8226 cells after 48 hrs by SRB assay; assay type: functional; conditions: RPMI-8226, 48 h; in short: as §2
MOLT-4 = assay: Cytotoxicity against human MOLT4 cells after 48 hrs by SRB assay; assay type: functional; conditions: MOLT-4, 48 h; in short: as §2
CCRF-CEM = assay: Cytotoxicity against human CCRF-CEM cells after 48 hrs by SRB assay; assay type: functional; in short: as §2
NCI-H322M = assay: Cytotoxicity against human NCI-H322M cells after 48 hrs by SRB assay; assay type: functional; in short: as §2
K562 = assay: Cytotoxicity against human K562 cells after 48 hrs by SRB assay; assay type: functional; conditions: K562, 48 h; in short: as §2

With `O=CN1N=C(c2ccc(Nc3ccnc4cc(Cl)ccc34)cc2)CC1c1ccccc1` (stereo not given) the hemolysis at 48 h [1] was 3.8%, the inhibition at 20 µg/mL (Plasmodium falciparum) was 20.2% and the GI50 (T47D) was 2180 nM. The LC50 (concentration giving 50% cell kill relative to time zero) (T47D) was greater than 100000 nM, the GI50 (TK-10) was 9510 nM and the LC50 (concentration giving 50% cell loss vs time zero) (TK-10) was greater than 100000 nM. The GI50 (CAKI-1) was 3820 nM, the LC50 (CAKI-1) was greater than 100000 nM and the GI50 (RXF 393) was 2200 nM. It also gave an LC50 (concentration killing 50% of cells) (RXF 393) greater than 100000 nM, a GI50 (ACHN) of 4210 nM and a CC50 (ACHN) greater than 100000 nM. The GI50 (A498) was 1300 nM, the CC50 (A498) was greater than 100000 nM and the GI50 (SK-OV-3) was 11300 nM. For the same compound, the LC50 (concentration killing 50% of cells) (SK-OV-3) was greater than 100000 nM, the GI50 (OVCAR-8) was 4530 nM and the LC50 (50% net cell kill) (OVCAR-8) was greater than 100000 nM. For the same compound, the GI50 (OVCAR-5) was 19800 nM, the LC50 (OVCAR-5) was greater than 100000 nM and the GI50 (SK-MEL-28) was 8350 nM. For the same compound, the CC50 (SK-MEL-28) was greater than 100000 nM, the GI50 (Malme-3M) was 4210 nM and the LC50 (Malme-3M) was greater than 100000 nM. It also gave a GI50 (U-251) of 3120 nM, a CC50 (U-251) greater than 100000 nM and a GI50 (SF-539) of 4570 nM. It also gave a CC50 (SF-539) of 99200 nM, a GI50 (SF-295) of 2410 nM and an LC50 (SF-295) greater than 100000 nM. It also gave a GI50 (SW-620) of 2730 nM, an LC50 (SW-620) of 68700 nM and a GI50 (HT-29) of 3210 nM. For the same compound, the LC50 (HT-29) was greater than 100000 nM, the GI50 (HCT-116) was 3580 nM and the LC50 (HCT-116) was greater than 100000 nM. It also gave a GI50 (COLO 205) of 2210 nM, an LC50 (COLO 205) greater than 100000 nM and a GI50 (SR) of 1770 nM. It also gave an LC50 (SR) greater than 100000 nM, a GI50 (RPMI-8226) of 2550 nM and an LC50 (concentration killing 50% of cells) (RPMI-8226) greater than 100000 nM. The GI50 (MOLT-4) was 2280 nM, the LC50 (MOLT-4) was greater than 100000 nM and the GI50 (CCRF-CEM) was 2510 nM. It also gave an LC50 (concentration killing 50% of cells relative to time zero) (CCRF-CEM) greater than 100000 nM.
Compound `COc1cccc2c1C(=O)c1c(O)c3c(c(O)c1C2=O)C[C@@](O)(C(=O)CO)C[C@@H]3O[C@H]1C[C@H](N)[C@H](O)[C@H](C)O1` [DOXORUBICIN] has a GI50 (T47D) of 60 nM, a GI50 (TK-10) of 180 nM and a GI50 (CAKI-1) of 950 nM. For the same compound, the GI50 (RXF 393) was 100 nM, the GI50 (ACHN) was 80 nM and the CC50 (ACHN) was 100000 nM. The GI50 (A498) was 100 nM, the CC50 (A498) was 1900 nM and the GI50 (SK-OV-3) was 220 nM. For the same compound, the GI50 (OVCAR-8) was 100 nM, the GI50 (OVCAR-5) was 410 nM and the GI50 (SK-MEL-28) was 210 nM. The CC50 (SK-MEL-28) was 15900 nM, the GI50 (Malme-3M) was 120 nM and the GI50 (U-251) was 40 nM. It also gave a CC50 (U-251) of 30600 nM, a GI50 (SF-539) of 120 nM and a CC50 (SF-539) of 27200 nM. It also gave a GI50 (SF-295) of 100 nM, a GI50 (SW-620) of 90 nM and a GI50 (HT-29) of 120 nM. For the same compound, the GI50 (HCT-116) was 80 nM, the GI50 (COLO 205) was 180 nM and the GI50 (NCI-H322M) was 540 nM. For the same compound, the GI50 (SR) was 30 nM, the GI50 (RPMI-8226) was 80 nM and the GI50 (MOLT-4) was 30 nM. The GI50 (K562) was 190 nM and the GI50 (CCRF-CEM) was 80 nM.
